Values joined by “and” are separate entries in the source; they are usually repeats but may differ in a detail not shown here. Equal entries are not always repeated.
How the values were obtained:
[1] = In vivo toxic effect of alanine aminotransferase (ALAT) was determined 24 hr after mice were injected with 50 microg of pTG11033 plasmid complexed with compound into serum with DOPE; type: ADME, organism-based; settings: mouse
In short: (§1)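 Female Swiss mice, 6 weeks old, given one 200 µL tail-vein injection of cationic phosphonolipid/pTG11033 lipoplexes (lipid:DNA charge ratio 4, 50 µg DNA per animal). Lipoplexes were held 30 min at room temperature beforehand. Serum was taken from coagulated blood 24 h later and transaminases measured on an automated analyser. Results are mean (SEM) of 6 animals. TI = transfected/control mouse transaminase level.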

[2] = (§2) In vivo toxic effect of alanine aminotransferase (ALAT) was determined 24 hr after mice were injected with 50 microg of pTG11033 plasmid complexed with compound into serum with cholesterol; type: ADME, organism-based; design: unit not given beside the values; settings: mouse; in short: as §1
[3] = In vivo toxic effect of alanine aminotransferase (ALAT) was determined 24 hr after mice were injected with 50 microg of pTG11033 plasmid complexed with compound into serum without co-lipid; type: ADME, organism-based; settings: mouse; in short: as §1
[4] = biological target: T1, Aspartate aminotransferase, mitochondrial (Mus musculus) (UniProt P05202); test: In vivo toxic effect as serum aspartate aminotransferase (ASAT) 24 hr after 50 ug pTG11033 plasmid injection without co-lipid into mice; type: functional, organism-based; in short: as §1
T1 sequence (whole entry): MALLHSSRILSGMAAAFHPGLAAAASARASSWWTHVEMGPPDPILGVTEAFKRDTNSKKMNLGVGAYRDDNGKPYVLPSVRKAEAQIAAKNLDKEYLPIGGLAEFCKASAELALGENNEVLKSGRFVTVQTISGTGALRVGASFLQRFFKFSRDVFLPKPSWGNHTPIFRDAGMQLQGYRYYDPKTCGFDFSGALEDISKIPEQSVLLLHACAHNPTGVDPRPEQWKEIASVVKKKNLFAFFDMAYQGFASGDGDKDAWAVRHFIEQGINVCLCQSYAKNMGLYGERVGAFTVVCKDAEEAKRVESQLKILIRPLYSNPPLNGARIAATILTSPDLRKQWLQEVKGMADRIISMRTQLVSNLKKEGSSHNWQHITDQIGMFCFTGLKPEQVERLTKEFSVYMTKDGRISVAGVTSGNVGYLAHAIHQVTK

[5] = biological target: T1, Aspartate aminotransferase, mitochondrial (Mus musculus); test: In vivo toxic effect as serum aspartate aminotransferase (ASAT) 24 hr after DOPE complexed 50 ug pTG11033 plasmid injection into mice; type: functional, organism-based; in short: as §1
[6] = biological target: T1, Aspartate aminotransferase, mitochondrial (Mus musculus); test: In vivo toxic effect as serum aspartate aminotransferase (ASAT) 24 hr after cholesterol complexed 50 ug pTG11033 plasmid injection into mice; type: functional, organism-based; in short: as §1
[7] = biological target: T1, Aspartate aminotransferase, mitochondrial (Mus musculus); test: Toxicity index as ratio of serum ASAT levels in transfected and control mice; type: functional; in short: as §1
[8] = as §2; type: ADME, organism-based; settings: mouse; in short: as §1

| Structure (SMILES) | Toxicity [1] | Toxicity [2] | Toxicity [3] | Toxicity [4] | Toxicity [5] | Toxicity [6] | TI [7] | Toxicity [8] |
| --- | --- | --- | --- | --- | --- | --- | --- | --- |
| CCCCCCCC/C=C/CCCCCCCCOP(=O)(CC[As+](C)(C)C)OCCCCCCCC/C=C/CCCCCCCC.[I-] | 36 | 172 | 35 | 225 | 303 | 600 | – | – |
| CCCCCCCC/C=C\CCCCCCCC(=O)OCC(C[N+](C)(C)C)OC(=O)CCCCCCC/C=C\CCCCCCCC.[Cl-] (stereo not given) | 74 | 37 | 70 | 657 | 275 | 255 | – | – |
| CCCCCCCCCCCCCCOP(=O)(CC[P+](C)(C)C)OCCCCCCCCCCCCCC.[I-] | 39 | 34 | 55 | 120 | 145 | 174 | 1.69 (2×) and 2.39 and 2.45 | – |
| CCCCCCCC/C=C/CCCCCCCCOP(=O)(CC[P+](C)(C)C)OCCCCCCCC/C=C/CCCCCCCC.[I-] | 65 | – | 35 | 250 | 646 | 685 | – | 184 |
| CCCCCCCCCCCCCCOP(=O)(C[N+](C)(C)C)OCCCCCCCCCCCCCC.[I-] | 31 | 24 | 25 | 80 | 130 | 75 | 1.12 [middle of 4 runs] | – |
| CCCCCCCCCCCCCCOP(=O)(CC[As+](C)(C)C)OCCCCCCCCCCCCCC.[I-] | 34 | – | 26 | 79 | 155 | 190 | 1.47 [middle of 4 runs] | 41 |
| CCCCCCCC/C=C/CCCCCCCCOP(=O)(C[N+](C)(C)C)OCCCCCCCC/C=C/CCCCCCCC.[I-] | 30 | 70 | 250 | 900 | 125 | 225 | – | – |

— ChEMBL document CHEMBL1133536, “Cation substitution in cationic phosphonolipids: a new concept to improve transfection activity and decrease cellular toxicity” (J Med Chem, 2000)
